Measurements taken from ChEMBL document CHEMBL5376013, “Design, synthesis and biological evaluation of novel morpholinopyrimidine-5-carbonitrile derivatives as dual PI3K/mTOR inhibitors” (RSC Med Chem, 2024).

Assays:
Type in all cases: functional
Conditions in all cases: read-out: GI
[1] = test system: NCI-H23; experiment: Antitumor activity against human NCI-H23 cells assessed as growth inhibition at 10 uM relative to control
How it was run: (§1)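 After drug addition, plates were incubated 48 h at 37 °C under 5% CO2. Adherent cells were fixed with cold TCA (10% final, 60 min, 4 °C) and suspension cells with 16% final TCA. Staining used 0.4% SRB in 1% acetic acid, solubilized in 10 mM trizma, read at A515. Percent growth was calculated from time-zero, control and treated absorbances.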

[2] = test system: MOLT-4; experiment: Antitumor activity against human MOLT-4 cells assessed as growth inhibition at 10 uM relative to control; how it was run: as §1
[3] = test system: NCI-H322M; experiment: Antitumor activity against human NCI-H322M cells assessed as growth inhibition at 10 uM relative to control; how it was run: as §1
[4] = test system: NCI-H522; experiment: Antitumor activity against human NCI-H522 cells assessed as growth inhibition at 10 uM relative to control; how it was run: as §1
[5] = test system: K562; experiment: Antitumor activity against human K562 cells assessed as growth inhibition at 10 uM relative to control; how it was run: as §1
[6] = test system: SF-539; experiment: Antitumor activity against human SF-539 cells assessed as growth inhibition at 10 uM relative to control; how it was run: as §1
[7] = test system: HCT-116; experiment: Antitumor activity against human HCT-116 cells assessed as growth inhibition at 10 uM relative to control; how it was run: as §1
[8] = test system: SK-MEL-2; experiment: Antitumor activity against human SK-MEL-2 cells assessed as growth inhibition at 10 uM relative to control; how it was run: as §1
[9] = test system: UO-31; experiment: Antitumor activity against human UO-31 cells assessed as growth inhibition at 10 uM relative to control
How it was run: (§2)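 Drug exposure 48 h at 37 °C, 5% CO2. Adherent cells fixed with cold TCA (10% final), suspension cells with TCA (16% final). Stained with 0.4% SRB in 1% acetic acid, dissolved in 10 mM Tris, A515. Growth relative to time-zero and untreated control.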

[10] = test system: SNB-75; experiment: Antitumor activity against human SNB-75 cells assessed as growth inhibition at 10 uM relative to control; how it was run: as §2
[11] = test system: HCC 2998; experiment: Antitumor activity against human HCC 2998 cells assessed as growth inhibition at 10 uM relative to control; how it was run: as §1
[12] = test system: LOX IMVI; experiment: Antitumor activity against human LOX IMVI cells assessed as growth inhibition at 10 uM relative to control; how it was run: as §1
[13] = test system: RXF 393; experiment: Antitumor activity against human RXF 393 cells assessed as growth inhibition at 10 uM relative to control; how it was run: as §1
[14] = test system: KM12; experiment: Antitumor activity against human KM12 cells assessed as growth inhibition at 10 uM relative to control; how it was run: as §1
[15] = test system: EKVX; experiment: Antitumor activity against human EKVX cells assessed as growth inhibition at 10 uM relative to control; how it was run: as §1
[16] = test system: HT-29; experiment: Antitumor activity against human HT-29 cells assessed as growth inhibition at 10 uM relative to control; how it was run: as §1
[17] = test system: RPMI-8226; experiment: Antitumor activity against human RPMI-8226 cells assessed as growth inhibition at 10 uM relative to control; how it was run: as §1
[18] = test system: NCI-H226; experiment: Antitumor activity against human NCI-H226 cells assessed as growth inhibition at 10 uM relative to control; how it was run: as §1
[19] = test system: MDA-MB-435; experiment: Antitumor activity against human MDA-MB-435 cells assessed as growth inhibition at 10 uM relative to control; how it was run: as §1
[20] = test system: Hs-578T; experiment: Antitumor activity against human Hs-578T cells assessed as growth inhibition at 10 uM relative to control; how it was run: as §1
[21] = test system: 786-0; experiment: Antitumor activity against human 786-0 cells assessed as growth inhibition at 10 uM relative to control; how it was run: as §1
[22] = test system: IGROV-1; experiment: Antitumor activity against human IGROV-1 cells assessed as growth inhibition at 10 uM relative to control; how it was run: as §1
[23] = test system: MCF7; experiment: Antitumor activity against human MCF7 cells assessed as growth inhibition at 10 uM relative to control; how it was run: as §1
[24] = test system: COLO 205; experiment: Antitumor activity against human COLO 205 cells assessed as growth inhibition at 10 uM relative to control; how it was run: as §1
[25] = test system: T47D; experiment: Antitumor activity against human T47D cells assessed as growth inhibition at 10 uM relative to control; how it was run: as §2
[26] = test system: HL-60; experiment: Antitumor activity against human HL-60 cells assessed as growth inhibition at 10 uM relative to control; how it was run: as §1
[27] = test system: SW-620; experiment: Antitumor activity against human SW-620 cells assessed as growth inhibition at 10 uM relative to control; how it was run: as §2
[28] = test system: SK-MEL-28; experiment: Antitumor activity against human SK-MEL-28 cells assessed as growth inhibition at 10 uM relative to control; how it was run: as §2
[29] = test system: NCI-H460; experiment: Antitumor activity against human NCI-H460 cells assessed as growth inhibition at 10 uM relative to control; how it was run: as §1
[30] = test system: SNB-19; experiment: Antitumor activity against human SNB-19 cells assessed as growth inhibition at 10 uM relative to control; how it was run: as §2
[31] = test system: CCRF-CEM; experiment: Antitumor activity against human CCRF-CEM cells assessed as growth inhibition at 10 uM relative to control; how it was run: as §1
[32] = test system: BT-549; experiment: Antitumor activity against human BT-549 cells assessed as growth inhibition at 10 uM relative to control; how it was run: as §1
[33] = test system: MDA-MB-231; experiment: Antitumor activity against human MDA-MB-231 cells assessed as growth inhibition at 10 uM relative to control; how it was run: as §1
[34] = test system: HCT-15; experiment: Antitumor activity against human HCT-15 cells assessed as growth inhibition at 10 uM relative to control; how it was run: as §1
[35] = test system: SK-MEL-5; experiment: Antitumor activity against human SK-MEL-5 cells assessed as growth inhibition at 10 uM relative to control; how it was run: as §2
[36] = test system: Malme-3M; experiment: Antitumor activity against human Malme-3M cells assessed as growth inhibition at 10 uM relative to control; how it was run: as §1
[37] = test system: A549; experiment: Antitumor activity against human A549 cells assessed as growth inhibition at 10 uM relative to control; how it was run: as §1
[38] = test system: OVCAR-8; experiment: Antitumor activity against human OVCAR-8 cells assessed as growth inhibition at 10 uM relative to control; how it was run: as §1
[39] = test system: HOP-62; experiment: Antitumor activity against human HOP-62 cells assessed as growth inhibition at 10 uM relative to control; how it was run: as §1
[40] = test system: U-251; experiment: Antitumor activity against human U-251 cells assessed as growth inhibition at 10 uM relative to control; how it was run: as §2
[41] = test system: OVCAR-5; experiment: Antitumor activity against human OVCAR-5 cells assessed as growth inhibition at 10 uM relative to control; how it was run: as §1
[42] = test system: SR; experiment: Antitumor activity against human SR cells assessed as growth inhibition at 10 uM relative to control; how it was run: as §2
[43] = test system: CAKI-1; experiment: Antitumor activity against human CAKI-1 cells assessed as growth inhibition at 10 uM relative to control; how it was run: as §1
[44] = test system: OVCAR-3; experiment: Antitumor activity against human OVCAR-3 cells assessed as growth inhibition at 10 uM relative to control; how it was run: as §1
[45] = test system: MDA-MB-468; experiment: Antitumor activity against human MDA-MB-468 cells assessed as growth inhibition at 10 uM relative to control; how it was run: as §1
[46] = test system: SN12C; experiment: Antitumor activity against human SN12C cells assessed as growth inhibition at 10 uM relative to control; how it was run: as §2

SMILES: COc1cc(/C=N/Nc2nc(-c3ccc(Cl)cc3)c(C#N)c(N3CCOCC3)n2)cc(OC)c1OC
- inhibition of growth at 10 µM [1]: 13.3%
- inhibition of growth at 10 µM [2]: 65.9%
- inhibition of growth at 10 µM [3]: 16.4%
- inhibition of growth at 10 µM [4]: 31.4%
- inhibition of growth at 10 µM [5]: 51.2%
- inhibition of growth at 10 µM [6]: 35.5%
- inhibition of growth at 10 µM [7]: 55.4%
- inhibition of growth at 10 µM [8]: 20.4%
- inhibition of growth at 10 µM [9]: 67%
- inhibition of growth at 10 µM [10]: 48.9%
- inhibition of growth at 10 µM [11]: < 1%
- inhibition of growth at 10 µM [12]: 70%
- inhibition of growth at 10 µM [13]: 30.5%
- inhibition of growth at 10 µM [14]: 31.2%
- inhibition of growth at 10 µM [15]: 53.7%
- inhibition of growth at 10 µM [16]: 69.3%
- inhibition of growth at 10 µM [17]: 74.6%
- inhibition of growth at 10 µM [18]: 59.1%
- inhibition of growth at 10 µM [19]: 20.1%
- inhibition of growth at 10 µM [20]: 14.4%
- inhibition of growth at 10 µM [21]: 28.3%
- inhibition of growth at 10 µM [22]: 39.1%
- inhibition of growth at 10 µM [23]: < 35.5%
- inhibition of growth at 10 µM [24]: 46.6%
- inhibition of growth at 10 µM [25]: 51.8%
- inhibition of growth at 10 µM [26]: 40.8%
- inhibition of growth at 10 µM [27]: 10.3%
- inhibition of growth at 10 µM [28]: 14.2%
- inhibition of growth at 10 µM [29]: 46.2%
- inhibition of growth at 10 µM [30]: 14.8%
- inhibition of growth at 10 µM [31]: 58.1%
- inhibition of growth at 10 µM [32]: 45.7%
- inhibition of growth at 10 µM [33]: 27.8%
- inhibition of growth at 10 µM [34]: 48%
- inhibition of growth at 10 µM [35]: 71%
- inhibition of growth at 10 µM [36]: < 1%
- inhibition of growth at 10 µM [37]: 41.4%
- inhibition of growth at 10 µM [38]: 46.6%
- inhibition of growth at 10 µM [39]: 10.2%
- inhibition of growth at 10 µM [40]: 43.6%
- inhibition of growth at 10 µM [41]: 27.9%
- inhibition of growth at 10 µM [42]: 85.6%
- inhibition of growth at 10 µM [43]: < 1%
- inhibition of growth at 10 µM [44]: 25.9%
- inhibition of growth at 10 µM [45]: 32.1%
- inhibition of growth at 10 µM [46]: 35.4%
